Measurements reported in ChEMBL document CHEMBL1125520, “Improved brain delivery of AZT using a glycosyl phosphotriester prodrug” (1992).

Experiments:
Mus musculus [1] = assay: In Vivo detection in Mice brains after oral administration of 58.33 mg/kg detected in the form of AZT phosphodiester 2 after 48 hr; assay type: functional
Mus musculus [2] = organism: Mus musculus; assay: In Vitro detection by Gray and Whittaker method for the total internal nucleoside; assay type: functional
Outline: (§1)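 Crude synaptosomes from three mouse brains were prepared by Gray–Whittaker homogenization in 10% sucrose buffered with 5 mM Tris-HCl, pH 7.4. The 7000g pellet was resuspended and incubated with each nucleoside at 3 mM for 15 min at 37 °C, stopped by cold 10-fold dilution and washed twice. Internal nucleoside was extracted in acetonitrile–water (3:1) and measured by HPLC.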

Mus musculus [3] = assay: In Vivo detection in Mice plasma after oral administration of 58.33 mg/kg detected in the form of AZT after 8 hr; assay type: functional, organism-based; parameters: dose 58.33 mg/kg
Outline: (§2)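 Male Swiss mice (18–20 g, six weeks old) given the test substance or vehicle ([…]) by gavage as a 3 mM solution (1.5 µmol/mouse). Aortic blood was collected into heparinized tubes at 0.5–48 h and centrifuged at 13000g for 10 min. Plasma was stored at -22 °C and analysed by HPLC. Three mice were used per time point, in triplicate. Values were not corrected for recovery.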

Mus musculus [4] = assay: In Vivo detection in Mice plasma after oral administration of 58.33 mg/kg detected in the form of AZT phosphodiester 2 after 48 hr; assay type: functional, organism-based; parameters: dose 58.33 mg/kg; outline: as §2
Mus musculus [5] = assay: In Vivo detection in Mice plasma after oral administration of 58.33 mg/kg detected in the form of AZT 5`-P after 4 hr; assay type: functional, organism-based; parameters: dose 58.33 mg/kg
Mus musculus [6] = assay: In Vivo detection in Mice brains after oral administration of 58.33 mg/kg detected in the form of AZT 5`-P after 8 hr; assay type: functional
Mus musculus [7] = organism: Mus musculus; assay: In Vitro detection by Gray and Whittaker method for % of internalization by comparing with external nucleoside of 2000 nM/g; assay type: functional; outline: as §1
Mus musculus [8] = assay: In Vivo detection in Mice brains after oral administration of 58.33 mg/kg detected in the form of AZT phosphodiester 3 after 24 hr; assay type: functional
Mus musculus [9] = assay: In Vivo detection in Mice plasma after oral administration of 58.33 mg/kg detected in the form of AZT phosphodiester 3 after 2 hr; assay type: functional, organism-based; parameters: dose 58.33 mg/kg; outline: as §2
Mus musculus [10] = assay: In Vivo detection in Mice brains after oral administration of 58.33 mg/kg detected in the form of AZT phosphodiester 2 after 2 hr; assay type: functional
Mus musculus [11] = assay: In Vivo detection in Mice brains after oral administration of 58.33 mg/kg detected in the form of AZT 5`-P after 24 hr; assay type: functional
Mus musculus [12] = assay: In Vivo detection in Mice plasma after oral administration of 58.33 mg/kg detected in the form of AZT phosphodiester 2 after 2 hr; assay type: functional, organism-based; parameters: dose 58.33 mg/kg; outline: as §2
Mus musculus [13] = assay: In Vivo detection of total AZT in Mice brains after oral administration of 58.33 mg/kg after 4 hr; assay type: functional
Outline: (§3)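 Male Swiss mice (18–20 g) dosed orally with a 3 mM solution in […] vehicle; decapitated at 0.5–48 h. Brains were homogenized in acetonitrile-water (3:1), centrifuged at 6000g for 40 min at 4 °C, lyophilized, redissolved in water and filtered (0.45 µm). Reversed-phase C18 column-switching HPLC with diode-array detection; standard spiking; vehicle-fed controls. Three mice per point, triplicates.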

Mus musculus [14] = assay: In Vivo detection in Mice plasma after oral administration of 58.33 mg/kg detected in the form of AZT after 4 hr; assay type: functional, organism-based; parameters: dose 58.33 mg/kg
Mus musculus [15] = assay: In Vivo detection in Mice plasma after oral administration of 58.33 mg/kg detected in the form of AZT 5`-P after 48 hr; assay type: functional, organism-based; parameters: dose 58.33 mg/kg
Mus musculus [16] = assay: In Vivo detection of total AZT in Mice brains after oral administration of 58.33 mg/kg after 2 hr; assay type: functional; outline: as §3
Mus musculus [17] = assay: In Vivo detection of total AZT in Mice brains after oral administration of 58.33 mg/kg after 0.5 hr; assay type: functional; outline: as §3
Mus musculus [18] = assay: In Vivo detection in Mice plasma after oral administration of 58.33 mg/kg detected in the form of AZT after 0.5 hr; assay type: functional, organism-based; parameters: dose 58.33 mg/kg
Mus musculus [19] = assay: In Vivo detection in Mice plasma after oral administration of 58.33 mg/kg detected in the form of AZT phosphodiester 3 after 8 hr; assay type: functional, organism-based; parameters: dose 58.33 mg/kg; outline: as §2
Mus musculus [20] = assay: In Vivo detection in Mice brains after oral administration of 58.33 mg/kg detected in the form of AZT after 48 hr; assay type: functional
Mus musculus [21] = assay: In Vivo detection of total AZT in Mice plasma after oral administration of 58.33 mg/kg after 1 hr; assay type: functional, organism-based; parameters: dose 58.33 mg/kg; outline: as §2
Mus musculus [22] = assay: In Vivo detection in Mice brains after oral administration of 41.63 mg/kg detected in the form of AZT after 8 hr; assay type: functional
Mus musculus [23] = assay: In Vivo detection of total AZT in Mice brains after oral administration of 41.63 mg/kg after 0.5 hr; assay type: functional; outline: as §3
Mus musculus [24] = assay: In Vivo detection in Mice plasma after oral administration of 41.63 mg/kg detected in the form of AZT 5`-P after 4 hr; assay type: functional, organism-based; parameters: dose 41.63 mg/kg
Mus musculus [25] = assay: In Vivo detection in Mice plasma after oral administration of 41.63 mg/kg detected in the form of AZT phosphodiester 2 after 4 hr; assay type: functional, organism-based; parameters: dose 41.63 mg/kg
Mus musculus [26] = assay: In Vivo detection of total AZT in Mice brains after oral administration of 41.63 mg/kg after 8 hr; assay type: functional; outline: as §3
Mus musculus [27] = assay: In Vivo detection in Mice plasma after oral administration of 41.63 mg/kg detected in the form of AZT 5`-P after 48 hr; assay type: functional, organism-based; parameters: dose 41.63 mg/kg
Mus musculus [28] = assay: In Vivo detection in Mice plasma after oral administration of 41.63 mg/kg detected in the form of AZT phosphodiester 2 after 2 hr; assay type: functional, organism-based; parameters: dose 41.63 mg/kg
Mus musculus [29] = assay: In Vivo detection in Mice plasma after oral administration of 41.63 mg/kg detected in the form of AZT after 2 hr; assay type: functional, organism-based; parameters: dose 41.63 mg/kg
Mus musculus [30] = assay: In Vivo detection in Mice plasma after oral administration of 41.63 mg/kg detected in the form of AZT phosphodiester 2 after 8 hr; assay type: functional, organism-based; parameters: dose 41.63 mg/kg
Mus musculus [31] = assay: In Vivo detection in Mice brains after oral administration of 41.63 mg/kg detected in the form of AZT phosphodiester 2 after 8 hr; assay type: functional
Mus musculus [32] = assay: In Vivo detection in Mice brains after oral administration of 20 mg/kg detected in the form of AZT phosphodiester 2 after 48 hr; assay type: functional
Mus musculus [33] = assay: In Vivo detection in Mice brains after oral administration of 41.63 mg/kg detected in the form of AZT phosphodiester 2 after 2 hr; assay type: functional
Mus musculus [34] = assay: In Vivo detection in Mice brains after oral administration of 41.63 mg/kg detected in the form of AZT phosphodiester 2 after 4 hr; assay type: functional
Mus musculus [35] = assay: In Vivo detection in Mice plasma after oral administration of 41.63 mg/kg detected in the form of AZT phosphodiester 2 after 48 hr; assay type: functional, organism-based; parameters: dose 41.63 mg/kg
Mus musculus [36] = assay: In Vivo detection of total AZT in Mice plasma after oral administration of 41.63 mg/kg after 8 hr; assay type: functional, organism-based; parameters: dose 41.63 mg/kg; outline: as §2
Mus musculus [37] = assay: In Vivo detection of total AZT in Mice brains after oral administration of 41.63 mg/kg after 2 hr; assay type: functional; outline: as §3
Mus musculus [38] = assay: In Vivo detection in Mice brains after oral administration of 41.63 mg/kg detected in the form of AZT after 2 hr; assay type: functional

Work on `CCCCCCCCCCCCCCCCOP(=O)(OCCO[C@H]1O[C@H](CO)[C@@H](O)[C@H](O)[C@@H]1O)OCC1OC(n2cc(C)c(=O)[nH]c2=O)CC1N=[N+]=[N-]` (stereo not given in full) yielded a Brain content (Mus musculus [1]) of 3.8 nmol/g, a Brain content (Mus musculus [2]) of 567.8 nM/g and a Plasma content (Mus musculus [3]) of 8.6 nM ml-1. For the same compound, the Plasma content (Mus musculus [4]) was 0 nM ml-1, the Plasma content (Mus musculus [5]) was 3 nM ml-1 and the Brain content (Mus musculus [6]) was 106 nmol/g. It also gave an Internalisation (Mus musculus [7]) of 6.24%, a Brain content (Mus musculus [8]) of 0 nmol/g and a Plasma content (Mus musculus [9]) of 0 nM ml-1. It also gave a Brain content (Mus musculus [10]) of 5.2 nmol/g, a Brain content (Mus musculus [11]) of 81.3 nmol/g and a Plasma content (Mus musculus [12]) of 0 nM ml-1. The Brain content (Mus musculus [13]) was 122 nmol/g, the Plasma content (Mus musculus [14]) was 2.3 nM ml-1 and the Plasma content (Mus musculus [15]) was 14.2 nM ml-1. For the same compound, the Brain content (Mus musculus [16]) was 140.8 nM ml-1, the Brain content (Mus musculus [17]) was 38.5 nM ml-1 and the Plasma content (Mus musculus [18]) was 1.6 nM ml-1. The Plasma content (Mus musculus [19]) was 0 nM ml-1, the Brain content (Mus musculus [20]) was 1.1 nmol/g and the Plasma content (Mus musculus [21]) was 14 nM ml-1.

`Cc1cn([C@H]2C[C@H](N=[N+]=[N-])[C@@H](COP(=O)(O)OCCO[C@H]3O[C@H](CO)[C@@H](O)[C@H](O)[C@@H]3O)O2)c(=O)[nH]c1=O` was tested, and the Brain content (Mus musculus [22]) was 0.9 nmol/g, the Brain content (Mus musculus [23]) was 38.6 nM ml-1 and the Brain content (Mus musculus [2]) was 8.3 nM/g. For the same compound, the Plasma content (Mus musculus [24]) was 6.7 nM ml-1, the Plasma content (Mus musculus [25]) was 0 nM ml-1 and the Brain content (Mus musculus [26]) was 43.1 nM ml-1. For the same compound, the Plasma content (Mus musculus [27]) was 17.9 nM ml-1, the Plasma content (Mus musculus [28]) was 1.6 nM ml-1 and the Plasma content (Mus musculus [29]) was 3.1 nM ml-1. For the same compound, the Plasma content (Mus musculus [30]) was 0 nM ml-1, the Brain content (Mus musculus [31]) was 8.9 nmol/g and the Internalisation (Mus musculus [7]) was 0.1%. For the same compound, the Brain content (Mus musculus [32]) was 2.5 nM ml-1, the Brain content (Mus musculus [33]) was 5.2 nM ml-1 and the Brain content (Mus musculus [34]) was 7.9 nM ml-1. The Plasma content (Mus musculus [35]) was 0 nM ml-1, the Plasma content (Mus musculus [36]) was 5.7 nM ml-1 and the Brain content (Mus musculus [37]) was 26.2 nM ml-1. It also gave a Brain content (Mus musculus [38]) of 1.2 nmol/g.
